The list shows a part of the results. Calls of active or inactive are those of the source.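 Rule for the calls: active = fluorescence in ABCG2-expressing cells above the plate's control-well mean plus 3 SD (cut at about 15 in these data); inactive = the rest.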
Assay: compound autofluorescence in ABCG2-expressing IgMXP3 cells, confirmation, artefact control for ABC transporter inhibitor project, cell-based, 488/530 nm, flow cytometry (AID 1480);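 note: median cell fluorescence with compound minus that of DMSO-treated control cells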
Conditions: compound autofluorescence 488/530 nm, at 6.6 µM, stronger effect = higher value
How it was run: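 Test system: drug-resistant ABCG2-expressing IgMXP3 cells, unlabeled with substrate / Medium: assay buffer supplied with a JC-1 mitochondrial potential kit / Probe or stimulus: none, JC-1 pump substrate omitted from wells / Compound dosing: single dose, test compound at 6.6 µM final / Schedule: 10 min compound exposure at 25 °C / Signal: high-throughput flow cytometry, green FL1 channel fluorescence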

fluorescence, inactive:
O=C(Cc1c[nH]c2ccccc12)N/N=C/c1cccc(F)c1 -0.24
C/C(=N\Nc1ncc(Cl)cc1Cl)c1ccc(S(=O)(=O)NCc2ccco2)cc1 -1.09
Cc1cccc2cc(CN(Cc3cccs3)C(c3nnnn3C3CCCC3)C(C)C)c(=O)[nH]c12 (stereo not drawn) -2.04
COc1ccc(C)cc1NC(=O)C(Sc1ccccc1)c1ccccc1 (stereo not drawn) -1.74
COc1cccc(NC(=O)c2ccc(Cn3cc([N+](=O)[O-])cn3)o2)c1 9.06
Cc1c(CCOC(=O)CC23CC4CC(CC(C)(C4)C2)C3)sc[n+]1Cc1ccc([N+](=O)[O-])cc1 -1.69
COc1ccc(-n2c(C)cc(C(=O)COC(=O)c3cc(OC)c(OC)cc3NC(=O)c3cccs3)c2C)cc1 1.61
CCOC(=O)c1sc(NC(=O)CSc2nnc(-c3ccco3)o2)c(C(=O)OCC)c1C 2.51
Cc1ccc(-n2c(SCC(=O)Nc3ncc(Cl)cc3Cl)nc3ccccc32)cc1 -0.59
CCOCC(=O)Nc1sc2c(c1C(=O)OCC)CCCC2 3.96

fluorescence, active:
C=CCn1c(SCCOc2ccc(OC)cc2)nnc1C(NC(=O)c1ccc(OC)cc1)C(C)C (stereo not drawn) 65.8
CCN1/C(=C/c2ccc3ccc(C)cc3[n+]2CC)Sc2ccccc21 228
Cc1ccc(OCC(O)CN2CCN(CC(O)COc3ccc(C)cc3Cl)CC2)c(Cl)c1 (stereo not drawn) 31.2

Source: PubChem BioAssay AID1480 (NMMLSC, 2009)
